Laboratory results: ChEMBL document CHEMBL4513216, “Probing the Open Global Health Chemical Diversity Library for Multistage-Active Starting Points for Next-Generation Antimalarials” (ACS Infect Dis, 2020)

Assay: Toxicity liver stage against HepG2, at 10uM
Format: cell-based
Parameters: test concentration 10 uM, cell line HepG2-A16-CD81EGFP
Settings: human, HepG2-A16-CD81EGFP cells; read-out: INHIBITION
Summary of the method: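 Uninfected HepG2-A16-CD81EGFP cells, 3 × 10^3 per well, 1536-well, plated on prespotted compound at 10 μM final, parasite-free screening media added to match infected plates; puromycin 10 μM positive, DMSO 0.5% negative; run in parallel with 48 h PbLuc assay at 37 °C, 5% CO2; viability by CellTiter-Glo luminescence, normalized to controls.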

Row | SMILES | cytotoxicity at 10 µM [%]
1 | Cn1c(=O)oc2cc(S(=O)(=O)N3CCC(c4ccccc4)C3)c(Cl)cc21 (configuration not stated) | 12.4
2 | CCOC(=O)CN1C(=O)CN(S(C)(=O)=O)CCC(OC)c2ccccc21 (configuration not stated) | 1.5
3 | COc1ccc2c(ccn2CC(=O)NC[C@@H]2CCCN3CCCC[C@H]23)c1 | -4.56
4 | COc1ccccc1OCC(=O)N1CCC[C@]2(C[C@@H](OC)CO2)C1 | 1.04
5 | Cc1cccc(-c2nccnc2C2CCN(C)CC2)c1C | 2.14
6 | Cc1nc(-c2ccc(F)cc2)cc(C2CCNCC2)n1 | 8.1
7 | Cc1ncsc1-c1nnc(C2CCN(Cc3cccc(F)c3F)CC2)o1 | -15.8
8 | Cc1ccc(CCN2CCCC23Cc2ccccc2CNC3=O)cc1 (configuration not stated) | 7.41
9 | CCc1cc2c(N3CCCC(c4cc(C(N)=O)[nH]n4)C3)ncnc2s1 (configuration not stated) | 3.25
10 | CCSCCOC(=O)CCCc1ccc2c(c1)CC(=O)N2 | 6.34
11 | Cc1ccc(C(=O)N2CCOCC2C(N)=O)c(F)c1 (configuration not stated) | 3.72
12 | CC(C)N(CC(=O)Nc1cccc(C#N)c1)C1CC1 | -7.16
13 | Cc1occc1C(=O)NCC(=O)NCCCOc1ccc(F)cc1 | -45.1
14 | CC(C)n1cc(CN2CCCN(C(=O)C3(C)CCOCC3)CC2)cn1 | -48.2
15 | Cc1cccc(S(=O)(=O)NC(=O)CN(C)Cc2ccccc2)c1 | -14.3
16 | O=C(NCCNC1CCN(c2nccs2)CC1)c1cccs1 | 5.73
17 | O=C(Cc1cccs1)NCC1(O)CCSC1 (configuration not stated) | -9.66
18 | CC1CCN(CC2CCCN(C(=O)Nc3ccccn3)C2)CC1 (configuration not stated) | -9.85
19 | Cc1ccc(NCCNC(=O)C2Cc3cc(C)c(C)cc3O2)nn1 (configuration not stated) | 3.34
20 | CCc1noc(CN(C)C(=O)c2ccnc(OC3CCC3)c2)n1 | 4.86
21 | CC(C)COCCC(=O)NCc1cn2cc(Br)ccc2n1 | 4.26

Row | SMILES | cytotoxicity at 10 µM [%]
22 | COc1ncccc1C(=O)N1CCCC(n2ccnc2C)C1 (configuration not stated) | -7.41
23 | COCCOCC(=O)Nc1ccc(F)cc1C | 12.8
24 | Cc1c(C(N)=O)sc2nc(C(F)(F)F)ccc12 | -3.33
25 | CC(CCNC(=O)NCCc1ccc(S(N)(=O)=O)cc1)c1ccccc1 (configuration not stated) | -17.4
26 | N#Cc1cccc(OCC(=O)N(Cc2ccsc2)C2CC2)c1 | -50.2
27 | O=C(NC1CCN(c2ncccn2)CC1)c1cc2c(cc1O)CCCC2 | 8
28 | COc1cc(CN(C)Cc2cccnc2)c(SC)cc1OC | 2.3
29 | COCCNC(=O)c1ccc2c(=O)n3c(nc2c1)CCCCCC3 | -46.3
30 | CCC(C(=O)Nc1ccc2cn(CC)nc2c1)N1CCCC1=O (configuration not stated) | -46.7
31 | CO[C@H]1CN(C(=O)OC(C)(C)C)CC1NCc1cccn1C (some centres not stated) | -44
32 | CN1CC(C(=O)NCc2cccnc2OCc2ccccc2)CC1=O (configuration not stated) | 4.44
33 | CC(=O)N1CCCN(C2CCCCc3ccccc32)CC1 (configuration not stated) | -48.6
34 | Cc1cc(NC(=O)C(C)N2CCN(c3ccc(C#N)cc3F)CC2)no1 (configuration not stated) | 6.16
35 | CCOc1ccc(CN(CCC#N)CCN2CCOCC2)cc1OC | -9.98
36 | O=C(CCc1ccsc1)NS(=O)(=O)Cc1ccon1 | -12.6
37 | COc1cccc(CSCC(=O)NCc2cccnc2)c1 | -46.3
38 | CN(CC(=O)N(C)C1CCCCC1)Cc1nc2c(cnn2C)c(=O)[nH]1 | 9.12
39 | Fc1cc(CNCc2ccc3c(c2)CCO3)ccc1N1CCOCC1 | -7.24
40 | Cc1ccc(CNCC2Cn3nncc3CO2)s1 (configuration not stated) | -99.4
41 | Cc1ccoc1C(=O)N1C[C@@H](OCC2CC2)[C@H]2OCCC[C@H]21 | 5.86
42 | NC(=O)N1CCC2(CC1)CN(c1ccsc1)C(=O)CO2 | 10.7

Row | SMILES | cytotoxicity at 10 µM [%]
43 | O=C1[C@@H]2CCN(Cc3ccncc3)C[C@@H]2OCCN1c1ccccc1 | -1.06
44 | C[C@H](O)CNc1cc(-c2ccncc2)ncn1 | -11.1
45 | CNC(=O)c1cn2cc(-c3cccc(Cl)c3)n(CC3CC3)c(=O)c2n1 | -37.4
46 | CC(C)c1nnc2n1CCN(Cc1ccc3c(c1)OCO3)CC2 | 1.67
47 | O=C(C1CCOCC1)N1CCOC(CC2CCCCC2)C1 (configuration not stated) | -5.56
48 | Cc1cc(C)c2c(c1)C(CC(=O)O)C(=O)N2 (configuration not stated) | 7.16
49 | c1ccc(-c2ncn(CCCN3CCOCC3)c2-c2ccncc2)cc1 | -7.64
50 | CCNC(=O)[C@@H]1C[C@@H](NC(=O)c2cc(C)on2)CN1Cc1ccccn1 | -6.78
51 | Cc1[nH]c2ccc(CNc3cc(C(=O)NC(C)C)ccn3)cc2c1C | 16.2
52 | Cc1n[nH]c(CCC(=O)N2CCOC(Cc3ccc(F)cc3)C2)c1C (configuration not stated) | -40.4
53 | CCOC(=O)N[C@H]1C[C@@H](C(=O)NCCc2cccc(Cl)c2)N(C)C1 | -3.79
54 | Cc1ccc([C@@H]2CN(S(=O)(=O)Cc3ccccc3)C[C@H]2N(C)C)cc1 | -2.85
55 | CN(C)c1nc(NCCCN2CCc3ccccc32)ncc1F | 27.3
56 | CSCc1nc(CNC(=O)c2cnn(C(C)C)c2)cs1 | 1.98
57 | Cc1nnsc1CN(C)Cc1ccc(C(=O)Nc2sccc2C#N)cc1 | 4.06
58 | CCc1nc(CNc2cc(C)nc(-c3cccnc3)n2)cs1 | -63.6
59 | COc1cc(N2CCCC(c3nccn3Cc3ccncc3)C2)ncn1 (configuration not stated) | -6.82
60 | CC(C)CN1CCc2[nH]cnc2C12CCN(C(=O)c1ccccn1)CC2 | -11.6
61 | CC(C)[C@H]1CN(C2Cc3ccccc3C2)C[C@@H]1NS(=O)(=O)N(C)C | 1.52
62 | CCCc1cc(C(=O)N2C[C@H](O)[C@@H](N3CCCC3)C2)ccn1 | 5.92
63 | CNC(=O)c1[nH]nc2c1CN(c1cc(C3CCCNC3)nc(C)n1)CC2 (configuration not stated) | -51.8

Row | SMILES | cytotoxicity at 10 µM [%]
64 | COc1cccc(C(=O)N2CCN(C(=O)CCn3ccnc3)CC2)c1 | 10.3
65 | CCc1nc(N)sc1C(=O)N1CCCC(CCc2ccccc2C)C1 (configuration not stated) | 6.46
66 | Fc1ccccc1-c1noc2c1CN(CC1CC1)CC2 | -15.4
67 | CC(C)n1ccnc1CN1CCCN(C(=O)c2cscn2)CC1 | -1.63
68 | CN(Cc1nc2ccccc2o1)CC1CCCN1c1cccnn1 (configuration not stated) | -9.45
69 | Cc1cn2c(n1)CCC(NC(=O)CCC(F)(F)F)C2 (configuration not stated) | -9.12
70 | Cc1ccc(CNC(c2ccccc2)c2nccn2C)cc1C (configuration not stated) | 0.323
71 | Cn1nccc1CNC(=O)Nc1cc(C(F)(F)F)c[nH]c1=O | 1.04
72 | CC(C)(C)CC(=O)NCCn1nc(C2CCNC2)c2cccnc21 (configuration not stated) | -0.00173
73 | O=C1CC[C@H]2[C@H](CCN2C(=O)C2CCOC2)N1Cc1ccncc1 (some centres not stated) | 6.67
74 | Cc1ccc(CN2CCC3(C2)C(=O)N(CC2CC2)c2ccccc23)s1 (configuration not stated) | 13.4
75 | CCCN1CCC(c2nc3ccc(-c4ccccc4)cn3n2)CC1 | -129
76 | CN1[C@H](Cn2cncn2)C[C@@H]2CN(Cc3ccsc3)CC[C@@H]21 | -118
77 | Cc1ccc(CN2CCn3c(CNC(=O)c4cccn4C)cnc3C2)s1 | 1.82
78 | Cn1nc(CN2CCCC2)c2c1CN(c1cnccn1)CC2 | -95.3
79 | COCCN1CCC12CCN(C(=O)c1ccc(C)nc1)C2 (configuration not stated) | -102
80 | Cc1ccc(CN2CC[C@H]3OCC[C@@]3(COCC(=O)N(C)C)C2)s1 | -97.8
81 | O=C(C1CC1)N1CCc2ccccc2C12CCNCC2 | 5.35
82 | Cc1ccccc1C(=O)N1C[C@@H]2C(CN(C)CCc3ccccn3)[C@@H]2C1 (some centres not stated) | -54.9
